Laboratory results from ChEMBL document CHEMBL3228045, “1-(Dichloroacetyl)-1,2,3,4-tetrahydro-6-quinolinol esters. New potent antiamebic agents” (J Med Chem, 1979).

How the values were obtained:
[1] = Antiamebic activity against Entamoeba criceti infected in hamster assessed as reduction of trophozoites in cecum administered intragastric gavage bid for three consecutive days by microscopy; type: functional; conditions: Caecum, po
Procedure, shortened: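 Vehicle: 10% gelatin suspension, given by intragastric gavage in two split portions daily (morning and afternoon) for 3 consecutive days, dosed as (mg/kg)/day. Colony infection rate was at least 90%. Five hamsters per group at three twofold dose levels. The day after the last dose, cecal-wall scrapings in saline were examined microscopically at 43×. An animal with no trophozoites counted as cleared.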

[2] = Antiamebic activity against trophozoite form of Entamoeba criceti infected in hamster assessed as reduction in spontaneous infection in cecum administered intragastric gavage as single dose by microscopy; type: functional; conditions: Caecum, po
Procedure, shortened: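 Hamsters with spontaneous Entamoeba criceti infection were given one oral dose of drug. ED50 is reported ± SE in mg/kg po.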

Rattus norvegicus = test: Toxicity in rat assessed as mortality at 10 mg/kg, po by acute test; type: organism-based; parameters: dose 10 mg/kg, route oral; conditions: in vivo
Hamster = test: Toxicity in hamster assessed as mortality at 10 mg/kg, po by acute test; type: organism-based; parameters: dose 10 mg/kg, route oral; conditions: cricetinae, in vivo
[3] = Antiamebic activity against Entamoeba criceti infected in hamster assessed as reduction of trophozoites in cecum administered intragastric gavage as four dose by microscopy; type: functional; conditions: Caecum, po

O=C(Oc1ccc2c(c1)CCCN2C(=O)C(Cl)Cl)c1cccs1
ED50 [1]: 0.16 mg/kg
ED50 [2]: 4.8 mg/kg

CN(C(=O)C(Cl)Cl)c1ccc(OC(=O)c2ccco2)cc1 [DILOXANIDE FUROATE]
ED50 [1]: > 3.2 mg/kg

O=C(Oc1ccc2c(c1Br)CCCN2C(=O)C(Cl)Cl)c1cccs1
ED50 [1]: 1.24 mg/kg

O=C(Oc1ccc2c(c1)CCCN2C(=O)C(Cl)Cl)c1ccco1 [QUINFAMIDE]
ED50 [1]: 0.2 mg/kg
ED50 [2]: 0.75 mg/kg
Activity (Rattus norvegicus): Non-toxic
Activity (Hamster): Non-toxic

CCOCCN(Cc1ccc(Oc2ccc([N+](=O)[O-])cc2)cc1)C(=O)C(Cl)Cl [ETOFAMIDE]
ED50 [3]: 0.38 mg/kg

O=C(Oc1ccc2c(c1Cl)CCCN2C(=O)C(Cl)Cl)c1ccco1
ED50 [1]: 0.21 mg/kg

O=C(CCl)N1CCCc2cc(O)ccc21
ED50 [1]: 2 mg/kg

CNC(=O)Oc1ccc2c(c1)CCCN2C(=O)C(Cl)Cl
ED50 [1]: 5.7 mg/kg

O=C(C(Cl)Cl)N1CCCc2c1ccc(O)c2Cl
ED50 [1]: 0.5 mg/kg

CCCC(=O)Oc1ccc2c(c1)CCCN2C(=O)C(Cl)Cl
ED50 [1]: 0.75 mg/kg

O=C(Oc1ccc2c(c1)CCCN2C(=O)C(Cl)Cl)c1ccccc1
ED50 [1]: 0.2 mg/kg
ED50 [2]: 1.6 mg/kg

O=C(C(Cl)Cl)N1CCCc2c1ccc(O)c2Br
ED50 [1]: 0.56 mg/kg

CCCCCC(=O)Oc1ccc2c(c1)CCCN2C(=O)C(Cl)Cl
ED50 [1]: 1.75 mg/kg

O=C(N1CCCc2cc(O)ccc21)C(Cl)(Cl)Cl
ED50 [1]: 3 mg/kg

O=C(Oc1ccc2c(c1Cl)CCCN2C(=O)C(Cl)Cl)c1cccs1
ED50 [1]: 0.22 mg/kg

O=C(C(Cl)Cl)N1CCCc2cc(O)ccc21
ED50 [1]: 1.2 mg/kg

O=C(Oc1ccc2c(c1Br)CCCN2C(=O)C(Cl)Cl)c1ccco1
ED50 [1]: 0.39 mg/kg
